Experimental data from paper PMC7610535 (Nature chemical biology, 2020).

Columns and labels:
MV4-11 cells = test: BrdU/PI flow cytometry, cell cycle distribution of MV4-11 cells; type: cell-based, human; conditions: 0.5 µM, 12 hours
In short: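 Cells were pulsed with 10 µM BrdU for 1 h, washed in ice-cold PBS and fixed overnight in 80% ethanol at −20 °C. After a 1% BSA/PBS-T wash, they were stained 30 min at 37 °C with RNase A (24 µg/ml) and propidium iodide (54 µM), then analysed by flow cytometry. For IMR5, the EtOH-treated cells of the doxycycline-inducible line served as the non-overexpressing cells.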

AURORA-A^D274N = target: T1, AURORA-A^D274N (Homo sapiens, UniProt O14965, D274N); test: Immunoblot of HA-tagged kinase-dead AURORA-A^D274N; type: cell-based; conditions: 1 µM, 18 hours
T1 sequence (O14965 1-403 D274N): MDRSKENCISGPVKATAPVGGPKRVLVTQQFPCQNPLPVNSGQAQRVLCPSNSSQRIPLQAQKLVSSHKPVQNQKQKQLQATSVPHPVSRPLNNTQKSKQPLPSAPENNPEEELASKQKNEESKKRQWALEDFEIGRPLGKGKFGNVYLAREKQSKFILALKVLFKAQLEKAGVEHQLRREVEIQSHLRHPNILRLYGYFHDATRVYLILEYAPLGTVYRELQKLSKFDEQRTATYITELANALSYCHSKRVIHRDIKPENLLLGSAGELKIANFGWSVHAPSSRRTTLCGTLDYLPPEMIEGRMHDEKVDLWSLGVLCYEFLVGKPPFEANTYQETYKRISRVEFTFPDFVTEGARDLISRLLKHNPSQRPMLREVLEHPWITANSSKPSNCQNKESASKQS

Question: How did the cell cycle distribution (MV4-11 cells) turn out when `COc1cc(Nc2ncc3c(n2)-c2ccc(Cl)cc2C(c2c(F)cccc2OC)=NC3)ccc1C(=O)NCCOCCOCCNC(=O)COc1cccc2c1C(=O)N(C1CCC(=O)NC1=O)C2=O` (centres unmarked) [JB170] was run?
Answer: delayed or arrested S-phase progression

Question: And the “depletion of AURORA-A^D274N” value (AURORA-A^D274N)?
Answer: depleted by JB170 to a similar degree as the unmutated protein
